proCasp7 act: procaspase-7 activators, primary screen, counter-screen for procaspase-3 activator project, biochemical, absorbance, HTS, human | actives 0.093% (n = 330,000) | activation, % at 8.5 µM | Caspase-7 (Homo sapiens), P55210 | recombinant procaspase-7, Ac-DEVD-pNA absorbance 405 nm; D23A/D198A/D206A triple mutant, cannot self-cleave; scale: DMSO 0, 5 µM enzyme 100;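 active = percent activation above the screen-wide mean plus 3 SD, cut at about 25% in these data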
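System: Uncleavable procaspase-7 mutant enzyme; Amount: 2 µM procaspase-7 mutant as dispensed; Schedule: 1 h compound preincubation, 2 h substrate cleavage, 25 °C; Measured by: 405 nm absorbance of p-nitroaniline; Evaluation: percent activation from buffer-corrected 0–120 min absorbance change; Control set: low DMSO alone, high DMSO plus 5 µM PC-7.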
Neddylation inh: inhibitors of cullin neddylation, primary screen, biochemical, TR-FRET, uHTS, NAE and Ubc12; NEDD8-conjugating enzyme Ubc12 (Homo sapiens) + NEDD8-activating enzyme E1 regulatory …; inhibition, % at 25 µM; actives 0.58% (n = 360,000); AID 651699, 2012; in the data active = inhibition above about 36%
HIF activator: HIF pathway transcriptional activators, primary screen, cell-based, U2OS HRE-luciferase, luminescence | actives 0.32% (n = 300,000) | AID 1910, 2009 | U2OS HRE-luciferase reporter; normalized: DMSO 0%, desferrioxamine 100% | activation, % at 7.5 µM (by protocol);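 active = mean activation of at least 10% of the iron chelator positive control signal, with at least half of replicates also reaching 10%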
Calb FLC: C. albicans growth inhibition with fluconazole, primary screen, CaCi-2 strain, Alamar Blue fluorescence | C. albicans CaCi-2 + fluconazole, 48 h | growth inhibition, % (no concentration beside the values) | actives 0.57% (n = 300,000);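 active = growth inhibition above about 58% in most replicates, limit read from the data, passing the limit was not always enough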;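 note: all wells also contain fluconazole at 8 µg/ml as a sub-toxic cotreatment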
procasp3 activ: activators of human procaspase-3 D3A mutant, primary screen, biochemical, absorbance, PC-3 D3A mutant, single concentration | Caspase-3 (Homo sapiens), P42574 | recombinant procaspase-3 D3A, Ac-DEVD-pNA absorbance 405 nm | activation, % at 8.5 µM | actives 0.11% (n = 330,000) | AID 463141, 2010;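 active = activation above the mean of all tested compounds plus 3 SD, cut at about 21% in these data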
Target sequence (P42574 whole entry D9A/D28A/D175A): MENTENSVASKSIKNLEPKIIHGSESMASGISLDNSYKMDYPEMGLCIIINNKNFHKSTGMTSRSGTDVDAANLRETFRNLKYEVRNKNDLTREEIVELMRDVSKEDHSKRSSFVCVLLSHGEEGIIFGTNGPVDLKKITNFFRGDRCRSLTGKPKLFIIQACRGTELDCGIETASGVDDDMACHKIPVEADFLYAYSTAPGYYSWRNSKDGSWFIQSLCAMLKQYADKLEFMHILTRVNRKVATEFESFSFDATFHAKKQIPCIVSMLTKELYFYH
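System: Procaspase-3 D3A mutant. Medium: Zinc-free 300 mM NaCl, 50 mM HEPES, 0.01% Triton X-100. Schedule: 1 h preincubation plus 2 h reaction at 25 °C. Measured by: 405 nm absorbance of p-nitroaniline, reads at 0 and 120 min. Read-out: percent activation relative to control range.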
GAA850 FXN act: FXN promoter activators, primary screen, cell-based, luciferase luminescence, HEK293 lucGAA850. actives 0.56% (n = 360,000). AID 540364, 2011. HEK293 lucGAA850 FXN promoter luciferase reporter, 24 h; percent of 10 µM SAHA response. activation, % at 6 µM;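 active = activation above the average of all compounds screened plus 3 SD, cutoff fixed separately per campaign, cut at about 7.5% in these data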
GAA30 FXN cntr: GAA30 FXN promoter activators, confirmation, counter-screen for GAA850 frataxin promoter activator project, cell-based, luminescence, HEK293, lucGAA30, triplicate; shares compounds with GAA850 FXN act; HEK293 lucGAA30 FXN promoter luciferase, 24 h; DMSO = 0%, 5 µM ipriflavone = 100%; activation, % at 6 µM; actives 66% (n = 1,900);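 active = mean activation above the mean of solvent-only control wells plus 3 SD, cut at about 22% in these data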;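 note: counterscreen of GAA850 promoter hits where activity marks nonselective or luminescence artifacts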
GAA850 confirm: FXN GAA850 promoter activators in reporter cells, confirmation, cell-based, luminescence, HEK293 lucGAA850, triplicate; HEK293 lucGAA850 FXN promoter luciferase reporter, 24 h; 100% = activation by SAHA; activation, % at 6 µM; shares compounds with GAA850 FXN act; actives 86% (n = 1,900);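 active = mean activation above a set limit taken from the primary screen, cut at about 8% in these data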
Neddyl inh conf: blockade of NEDD8 conjugation to cullin – biochemical, TR-FRET, single concentration, confirmation; shares compounds with Neddylation inh; TR-FRET cullin neddylation biochemical assay; calls only at 25 µM; actives 13% (n = 1,800); AID 652217, 2013; in the data active = inhibition above about 40%;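 note: neddylation substrate is the cullin 1 ring ligase complex with SKP2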
Numbers stand for hits; n = inactive; x = no result shown; + = active, no number. In the library only some 1.9% were active in any assay of this set; here they are far more common.

SMILES	proCasp7 act	Neddylation inh	HIF activator	Calb FLC	procasp3 activ	GAA850 FXN act	Neddyl inh conf	others
CC(=O)N1Cc2cnnn2-c2ccccc2C1(C#N)Cc1ccccc1 (stereo not given)	x	n	x	x	x	n	x
COCCn1cc(C(=O)N2CCC3(CC2)OCCO3)c2c3ccccc3n(C)c2c1=O	n	38.9	n	n	n	n	n
CN(C)[C@@H]1C(=O)C(C(N)=O)=C(O)[C@@]2(O)C(=O)C3=C(O)c4c(O)ccc(Cl)c4[C@@](C)(O)C3C[C@@H]12 (stereo not given in full)	x	n	x	x	x	13.7	x	GAA30 FXN cntr=n;GAA850 confirm=n
O=c1cccc2n1CC1CC2CN(c2nc(N3CCCCC3)nc(N3CCCCC3)n2)C1 (stereo not given)	n	n	n	n	n	11.1	x	GAA30 FXN cntr=32.4;GAA850 confirm=12.3
O=C(c1ccc2c3c(cccc13)CC2)C1CCCN(Cc2ncc[nH]2)C1 (stereo not given)	n	49.7	n	n	n	n	n
CN(C)C(=S)SSC(=S)N(C)C	n	n	n	x	n	27.4	x	GAA30 FXN cntr=n;GAA850 confirm=n
CCC(=NCC1CCCO1)c1c(O)n(Cc2ccccc2)c(=O)[nH]c1=O (stereo not given)	n	n	n	n	n	n	x
CCOc1ccc(N=Cc2c(O)n(CCc3ccc(OC)c(OC)c3)c(=O)[nH]c2=O)cc1	n	41.3	n	n	n	n	n
CCOC(=O)c1ccc(-[n+]2c(-c3ccccc3)cc(-c3ccccc3)cc2-c2ccccc2)cc1	n	x	n	n	n	x	x
NN=C1C(Cl)=C(Cl)C(Cl)=C1Cl	x	n	x	x	x	n	x
COc1ccc(OC(=O)N(C)C[C@@H]2OCc3ccccc3-c3c(n(C)c4ccccc34)C(=O)N([C@H](C)CO)C[C@@H]2C)cc1	x	n	x	x	x	11.7	x	GAA30 FXN cntr=n;GAA850 confirm=9.1
CN(C)c1ccc(N=Cc2c(O)n(CCC3=CCCCC3)c(=O)[nH]c2=O)cc1	n	n	n	n	n	24.6	x	GAA30 FXN cntr=n;GAA850 confirm=n
O=C1NC(=O)C2(Cc3ccccc3N3CCCC32)C(=O)N1c1cccc(Cl)c1 (stereo not given)	n	n	n	n	n	n	x
CC(=O)Nc1ccc(S(=O)(=O)N2Cc3cnnn3-c3ccccc3C2C#N)cc1 (stereo not given)	x	n	x	x	x	n	x
COc1ccc2c(CN3CC=C(c4ccccc4)CC3)cc(=O)oc2c1	n	41.5	n	n	n	n	n
CCOC(=O)C(c1c(O)c2ccccc2oc1=O)c1c(O)c2ccccc2oc1=O	x	n	x	x	x	n	x
O=c1cccc2n1CC1CC2CN(Cc2c(Cl)cccc2Cl)C1 (stereo not given)	n	n	n	n	n	n	x
CCC(C)n1c(O)c(/C=N/NC(=O)c2ccncc2)c(=O)[nH]c1=S (stereo not given)	n	42.6	n	n	n	n	n
c1cncc(C2CCCN2)c1 (stereo not given)	n	x	n	n	n	x	x
Cn1c2ccccc2c2c(C(=O)N3CCC4(CC3)OCCO4)cn(C3CCCC3)c(=O)c21	n	n	n	n	n	n	x
CCCCC(=O)N/N=C/c1c(O)n(-c2cccc3ccccc23)c(=O)[nH]c1=O	n	41.0	n	n	n	n	n
